Assay outcomes as filed in PubChem.
This is a sample that favours compounds with a hit; in the whole collection about 2.5% have one here.
SR-BI uptake up: SR-BI HDL lipid transfer activation. CHO ldlA[mSR-BI] cells, DiI-HDL uptake fluorescence, 3 h; 100 = double the neutral-control signal. activation, % at 12.5 µM. hit rate 0.096% among 320,000;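 active = mean replicate activation of at least 60% and every replicate at or above 60%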;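 note: 0% = median plate neutral-control signal and 100% = twice that signal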
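Material – SR-BI-overexpressing, LDLR-lacking CHO cells · Medium – BSA-supplemented, HEPES-buffered Ham's F12, pH 7.4 · Doses – single concentration · Times – compound with DiI-HDL co-incubation, 3 h at 37 °C · Measured by – bottom-read fluorescence, 550/595 nm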
SMARCA2 activ: SMARCA2 function activation, primary screen; hit rate 1% among 370,000; AID 652017; MG213 cells, MMTV-luciferase reporter, dexamethasone, overnight; activation, % at 9.1 µM; in the data active = activation above about 7.8%;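 note: 0% = vehicle wells and 100% = reference activator wells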
Vif inh: blocks HIV Vif function. HEK293T cells, Vif self-association by quenched fluorescence, imaging, 24 h. inhibition, % at 7.49 µM. hit rate 0.35% among 340,000; in the data active = inhibition above about 50%, passing the limit was not always enough
SR-BI DiI inh: blocks mouse SR-BI lipid uptake from DiI-HDL; Q61009; ldlA[mSR-BI] CHO cells, DiI-HDL uptake fluorescence, 3 h; inhibition, % at 12.5 µM; hit rate 0.96% among 320,000; AID 488896;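 active = mean replicate inhibition of at least 70% and a set share of replicates each scoring 70 or more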;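 note: 0% = median of neutral control wells and 100% = median of positive control wells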
Target sequence (Q61009 whole entry, looked up): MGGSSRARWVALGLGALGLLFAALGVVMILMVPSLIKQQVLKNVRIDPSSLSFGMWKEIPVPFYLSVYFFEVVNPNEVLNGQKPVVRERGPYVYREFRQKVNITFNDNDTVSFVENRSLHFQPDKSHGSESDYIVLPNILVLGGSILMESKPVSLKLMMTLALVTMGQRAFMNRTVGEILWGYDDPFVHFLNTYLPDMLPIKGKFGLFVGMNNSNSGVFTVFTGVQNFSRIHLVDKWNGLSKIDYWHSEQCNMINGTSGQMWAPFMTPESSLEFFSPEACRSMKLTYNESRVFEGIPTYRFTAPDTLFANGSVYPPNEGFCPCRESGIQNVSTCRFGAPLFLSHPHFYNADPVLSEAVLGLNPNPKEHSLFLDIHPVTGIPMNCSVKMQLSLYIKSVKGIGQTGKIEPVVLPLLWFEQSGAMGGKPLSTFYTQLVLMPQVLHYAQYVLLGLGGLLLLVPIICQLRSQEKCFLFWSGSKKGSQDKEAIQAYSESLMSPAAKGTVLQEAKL
TAG inh: triacylglycerol accumulation inhibition | H9c2 cells, Nile Red lipid (TAG) fluorescence; cells loaded with 200 µM oleic acid | hit rate 0.66% among 230,000 | AID 651582 | inhibition, % at 12.5 µM;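 active = pattern-corrected inhibition of lipid staining of at least 50% with the nuclear-stain viability signal not falling by more than 50%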;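 note: 0% = DMSO wells and 100% = triacsin C control wells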
SMARCA2 act conf: SMARCA2 activation, confirmation screen | shares compounds with SMARCA2 activ | MG213 cells, MMTV-luciferase with dexamethasone, luminescence, overnight; MG213 cells expressing E1A, Rb sequestered; DMSO wells 0%, reference activator 100% | activation, % at 9.1 µM | hit rate 30% among 3,500;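 active = activation above its plate's cutoff, the mean activation of tested wells plus 3 SD, cut at about 7.9% in these data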
GAL4-VP16 Luc: GAL4-VP16 reporter activation counter-screen. shares compounds with SMARCA2 activ. HEK293 GAL4-VP16 pG5luc reporter, luciferase luminescence; scaled: DMSO wells 0%, SAHA wells 100%. activation, % at 9.1 µM. hit rate 41% among 3,500;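 active = activation above the solvent-only control well mean plus 3 SD, averaged across control plates, cut at about 5.2% in these data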
Active calls of the source: *; nt = no result shown; ! = not active in a repeat.

SMILES | SR-BI uptake up | SMARCA2 activ | Vif inh | SR-BI DiI inh | TAG inh | SMARCA2 act conf | GAL4-VP16 Luc
CCCCNC(=O)N1CCCC1C(=O)Nc1cccc(OC)c1 (stereo not given) | nt | 0 | nt | nt | nt | nt | nt
CCOC(=O)c1c(Nc2ccc(OC)cc2)n[nH]c1C | nt | 7 | nt | nt | nt | nt | nt
CN(C)CCOC1(Cc2ccc(F)cc2)CCC(C(C)(C)C)CC1 (stereo not given) | 2 | -3 | -9 | -2 | 30 | nt | nt
CC1CCN(C(=O)CSc2ccc(-c3cccnc3)nn2)CC1 | 9 | -2 | nt | -9 | 0 | nt | nt
Cc1csc2c(=O)sc(NC(=O)c3ccc(F)cc3Cl)nc12 | -23 | 11* | -2 | 23 | 4 | -6 | 0
O=S1(=O)c2c(cccc2N2CCC[C@@H]2CO)O[C@@H]2CCN1C2 | nt | -1 | nt | nt | nt | nt | nt
O=C(Nc1ccc(F)cc1)OCc1cn(Cc2cc(F)ccc2F)nn1 | nt | 0 | nt | nt | nt | nt | nt
Cc1nnc(NC(=O)c2ccc3c(c2)OCO3)s1 | 18 | 10* | -4 | -18 | -6 | 7 | 9.5*
O=C(CCN1C(=O)S/C(=C\C=C\c2ccccc2)C1=O)Nc1ccc(O)cc1 | -40 | 2 | 3 | 40 | nt | nt | nt
Cc1cccc2c1-c1sc(C(=O)Nc3nccs3)cc1CO2 | -66 | -2 | 0 | 66 | 23 | nt | nt
COc1cc(/C=C2\SC(=S)N(Nc3ccccc3)C2=O)ccc1O | -1 | 8.2* | 1 | 1 | nt | 7 | 11*
O=C(N/N=C/c1ccco1)c1cc(-c2ccccc2)nc2ccccc12 | -55 | -3 | 3 | 55 | nt | nt | nt
COc1cccc(/C=N/N=C(\N)c2nonc2N)c1O | -17 | 8.6* | 2 | 17 | -10 | 7 | 12*
O=C(Cc1ccccc1)Nc1ccc(N2CCCC2)cc1 | -34 | 3 | -7 | 34 | 9 | nt | nt
Cc1cccc(NC(=O)CSc2nc3ccccc3o2)c1 | 4 | 2 | -3 | -4 | 8 | nt | nt
Fc1cccc(/C=N/Nc2ncnc3nc[nH]c23)c1 | 5 | 6 | 15 | -5 | 12 | nt | nt
Cc1cc(C)c2nc(-n3nc(C)cc3N)cc(C)c2c1 | -38 | 10* | -1 | 38 | nt | 8.2* | 6.2*
CCCCN(C(=O)C(C)Oc1ccc(Cl)cc1)c1c(N)n(CCCC)c(=O)[nH]c1=O (stereo not given) | 2 | 8.2* | 7 | -2 | 4 | -1 | -2
CC(C(=O)Nc1ccccn1)(c1ccccc1)c1ccccc1 | 16 | -3 | 12 | -16 | nt | nt | nt
COC(=O)CSc1nc(-c2ccc(F)cc2)cc(C(F)(F)F)n1 | -23 | 1 | 4 | 23 | -1 | nt | nt
COC(=O)c1cc(C(=O)Nc2nnc(CC(C)C)s2)cc([N+](=O)[O-])c1 | 36 | 12* | -6 | -36 | nt | 3 | 3
C=C(C)c1sc(-c2ccccc2)nc1C | nt | 1 | nt | nt | nt | nt | nt
Cc1ccc2cccc(N=Cc3c(C)[nH]n(-c4ccccc4)c3=O)c2n1 | -31 | 14* | 2 | 31 | nt | -13 | 8.1*
C=CCn1c(=O)c(C(=O)Nc2ccccc2S(N)(=O)=O)c(O)c2ccccc21 | 8 | 11* | -5 | -8 | -8 | 16* | 4
CCS(=O)(=O)c1ccc2c(c1)N(S(C)(=O)=O)CC(C(=O)NCCOC)O2 (stereo not given) | 19 | 12* | 0 | -19 | 5 | -1 | 1
COc1ccc(-c2nc(C#N)c(NCC3CCCO3)o2)cc1 (stereo not given) | -30 | 10* | 10 | 30 | nt | 9.7* | 4
CCc1ccc(OCC(=O)NC(=S)Nc2ccc(F)cc2)c(Br)c1 | 10 | 8.9* | 0 | -10 | nt | 4 | 3
CC(C)CNC(=O)c1c(N)n(/N=C/c2ccccn2)c2nc3ccccc3nc12 | nt | 8.5* | nt | nt | 42 | -7 | 3
CCOc1ccc(/C=C2\SC(N3CCc4ccccc4C3)=NC2=O)cc1 | 8 | 9.0* | -3 | -8 | nt | -1 | 1
NC(=O)C1CC(=O)N(c2ccc(OCc3c(F)cccc3Cl)cc2)C1 (stereo not given) | -17 | 1 | -1 | 17 | 4 | nt | nt
